The source of these data is the RNAGym collection of RNA variant scans (doi:10.1126/science.aae0568).

B1: tRNA (parent)
chain: GUUCCGUUGGCGUAAUGGUAACGCGUCUCCCUCCUAAGGAGAAGACUGCGGGUUCGAGUCCCGUACGGAACG

This sample holds only a part of the variants without activity.

The variants in the data set derive from B1. Description: yeast fitness relative to wild type (ratio to wild type); higher = fitter; tRNA-Arg(CCU), competitive growth, 37 C, YPD. The procedure, abridged:
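Variants of the tRNA-Arg(CCU) gene were chemically synthesised with a 3% per-site mutation rate across 69 sites and placed at the native genomic locus in Saccharomyces cerevisiae. Six parallel replicates of the pooled strains were competed in YPD at 37°C for 24 hours, and gene amplicons from the start and end populations were read by 100-nucleotide paired-end sequencing. Darwinian fitness relative to wild type was derived from changes in genotype frequencies. Genotypes required ≥ 100 starting reads, and estimates < 0.5 were set to 0.5.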
Consider GUUCCGUUGGUGUAAUGGUACCGCGUGUCCCUCCUAAGCAGAAGACUGCGGGUUCGCGUCCCGUACGUAACG [C11U A21C C27G G39C A57C G68U], for which the yeast fitness is at most 0.5.
As for GUUCCGUUGGUGUAAUGGUAACGCGUCUCCCUCCUAAGGAGGAGACUGCGUGUUCGUGUCCCGUACGGAACG [C11U A42G G51U A57U], the yeast fitness is at most 0.5.
Next, GUUCCGUUGGUGUAAUGGUAUCGCGUCUCCCUCCUAAGGACAAGACUGCGGGUUCGAGUCCCGUACGGAACG [C11U A21U G41C]: 0.603; GUUCCGUUGGUGUAUUGGUACCGGGUCUUCCUCCUAAGGAGCAGACUGCGGGUUCGAGGCCCGUACUGAACG [C11U A15U A21C C24G C29U A42C U59G G67U]: at most 0.5.
Next, GUUCCGUUGGUGUAUUGGUAACGCGUCUCCCUCCUAAAGAGAAGACUGCGGGUUCAAGUCCCGUACGGAACG [C11U A15U G38A G56A]: at most 0.5.
Next, GUUCCGUUGGUGUAAUGGUAACGCGUCUCCCUCCUAGGGAGAAGACUACGGGUUCGAGUCCCGUACGGAACG [C11U A37G G48A]: 0.597.
As to GUUCCGUUGGUGUAGUGGUAACGGGUGUCCUUCCUAAGGACAAGACUGUGGGUUCGAGUCCCGUACGGAACG [C11U A15G C24G C27G C31U G41C C49U], the yeast fitness is at most 0.5.
Next, GUUCCGUUGGUGUAAUGGUAACGCGUCUCCCUCCUAAGGAGACGACUGCGGGUUCGAGUCCCGUAUGGAACG [C11U A43C C66U]: 0.699.
Consider GUUCCGUUGGUGUAAUGGUUACGCGCCUCCCUCCUAAGGAGAAGACUGCGGGUUCGAGUCCCGUACGGAACG [C11U A20U U26C], for which the yeast fitness is at most 0.5.
Next, GUUCCGUUGGUGUAAUGGUCACGCGUCUGCCUCCUAAGGAGAAGACUGCGGGUUCGAGUCCCGUACGGAACG [C11U A20C C29G]: 0.568; GUUCCGUUGGUGUGAUGGUAACGCGUUUCCUUCCUCAGGAGAACGCUGCGGGUUCCAGUCCCGUACGGAACG [C11U A14G C27U C31U A36C G44C A45G G56C]: at most 0.5; GUUCCGUUGGGGUAAUGGUAACGCGUCUCCCUCCAAAGGAGAAGACUGCGGGUUCGAGUCCAGUAGGGAACG [C11G U35A C62A C66G]: at most 0.5.
Next, GUUCCGUUGGGGUAAUGGUAACGCGUCUCCCUCCUAAGGAGAAGACUGCGGGUUCGAGCCCCGUACGGAACG [C11G U59C]: 0.589; GUUCCGUUGGUGUAGUGGUAACGCGUCUCCCUCCUAAGGAGAAGACUGCGGGUUCGAGUCCCGUCCGGAACG [C11U A15G A65C]: 0.713.
Next, GUUCCGUUGGGGUAAUGGUAACGCGUCUCCCUCCUAAGGAGAAGACUGCGGGUCCGAGUCCCGUACGGAACG [C11G U54C]: 0.512; GUUCCGUUGGUGUAAUGGUAACGCGUCUCCCUCCUAGGGAGAAGACUGCGAGUUCGAGUCCCGUACGGAACG [C11U A37G G51A]: 0.568; GUUCCGUUGGUGUAAUGGUUACGCGUCUCCCUCCUAAGGAGAAGACUGCGGGUUCGAGUCCCGUACGGAACG [C11U A20U]: 0.75.
Take GUUCCGUUGGUGUAUUGGUAACGCGUCUCCCUCCUAAGGAGAAGAUUGCGGGUUCGAGUCCCGUACGGAACG [C11U A15U C46U]: the yeast fitness is 0.741.
For the variant GUUCCGUUGGUGUAAUGGUAACGCGUCUCCCUCCUAAGGGGAAGACGGCGGGUUCGAGUCCCGUACGGAACG [C11U A40G U47G], the yeast fitness is at most 0.5.
Consider GUUCCGUUGGUGUAAUGGUAACGCGUCUCCCUCCUAAGGAGAAGGCUGCGGCUUCGAGUCCCGUACGGAACG [C11U A45G G52C], for which the yeast fitness was at most 0.5.
Take GUUCCGUUGGUGUAAUGGUAACGCGUCUCCCUCCUAAGGAGAAGGCUGCGGAUUCGAGUCCCGUACGGAACG [C11U A45G G52A]: the yeast fitness was determined as 0.63.
Next, GUUCCGUUGGUGUAAUGGUAGCGCGUCUCCCUCCUAUGGAAAAGACUGCGGGUUCGAGUCCCGUACGGAACG [C11U A21G A37U G41A]: at most 0.5.
Next, GUUCCGUUGGUGUAAUGGUAACGCGUCUCCCUCCUAGGGAGAAGACUGCGGGUUCGAGUCCCGUACGGAACG [C11U A37G]: 0.896; GUUCCGUUGGUGUAAUGGUUAAGCGUCUCCCUCCUAAGGAGAAGACUGCGGGUUCGAGUCCCGUAGGGAACG [C11U A20U C22A C66G]: at most 0.5; GUUCCGUUGGUGUUACGGUAACGCGUCUCCCUCCUAAGGAGAAGACUGCGGGUUCGAGUCCCGUACGGAACG [C11U A14U U16C]: at most 0.5.
Next, GUUCCGUUGGUGUAAUGGUACCGCGUCUCCCUCCUAAGGAGGAGACUGCGGGUUCGAGUCCCGUACGGAACG [C11U A21C A42G]: 0.523; GUUCCGUUGGUGUAAUGGUAACGCGUCUCCCUCCUAAGGAGCAGACUGUGGGUUCGAGUCCCGUACGGAACG [C11U A42C C49U]: 0.734.
Consider GUUCCGUUGGUGUAAUGGUUACGUGUCUCUCUACUAAGGAGAAGACUGCGGGUACGAGUCGCGUACGGAACG [C11U A20U C24U C30U C33A U54A C61G], for which the yeast fitness is at most 0.5.
Next, GUUCCGUUGGUGUAAUGGUUACGCGUCUCCCUCCUAAGAAGAAGACUGCGGGUUCGAGUCCCGCCCGGAACG [C11U A20U G39A U64C A65C]: at most 0.5; GUUCCGUUGGUGUAAUGGUAGCGCGUCUCCCUCCUAAGGAGAAGACUGCGGGUUCGAGACCGGUACGGAACG [C11U A21G U59A C62G]: 0.502; GUUCCGUUGGUGUCAUGGUAACGCGUCUCGCUCCUAAGGGGAAGACUGAGGGUUCGAGUCCCGUACGAAACG [C11U A14C C30G A40G C49A G68A]: 0.537.
Next, GUUCCGUUGGUGUACCGGUAGCGCGUCUCCCUCCUAAGGAGAAGACUGCGGGUUCGAGUCCCGUACGGAACG [C11U A15C U16C A21G]: at most 0.5; GUUCCGUUGGGGUAAUGGUAACGCGUCUCCCCCCUAAGGAGAAGACUGCGGGUUCGAGUCCCGUACGGAACG [C11G U32C]: 0.597.
Next, GUUCCGUUGGUGUAAUGGUAGCGAGUCUCCCUCCUAAGGAGAAGACUGUGGGUUCGAGUCCCGUCCGGAACG [C11U A21G C24A C49U A65C]: at most 0.5; GUUCCGUUGGUGUUAUGGGAACGCGUCUCCCUCCUAAGGAGAAGACUGCGGGUUCGAGUCCCGUACGGAACG [C11U A14U U19G]: at most 0.5; GUUCCGUUGGGGUAAUGGUAACGCGUCUCCCUCCAAAGGAGAAGACUGCGGGUUCGAGUCCCGUAUGGAACG [C11G U35A C66U]: 0.51.
Regarding GUUCCGUUGGUGUAAUGGUACCGCGUCUCCCUCCUAAGGAGGAGACUGUGGGUUCGAGUCCCGUACGGCGCG [C11U A21C A42G C49U A69C A70G], the yeast fitness was at most 0.5.
